Measurements: ChEMBL document CHEMBL1828559, “Synthesis and characterization of high-affinity 4,4-difluoro-4-bora-3a,4a-diaza-s-indacene-labeled fluorescent ligands for human β-adrenoceptors” (J Med Chem, 2011)
The source made the active and inactive calls. No cut-off for these calls is given here.

Tests used:
[1] = target: T1, Beta-2 adrenergic receptor (Homo sapiens, UniProt P07550); experiment: Displacement of [3H]-CGP 12177 from human beta-2 adrenergic receptor expressed in CHOK1 cells; assay type: cell-based, CHO-K1
Target sequence in this assay (P07550 whole entry): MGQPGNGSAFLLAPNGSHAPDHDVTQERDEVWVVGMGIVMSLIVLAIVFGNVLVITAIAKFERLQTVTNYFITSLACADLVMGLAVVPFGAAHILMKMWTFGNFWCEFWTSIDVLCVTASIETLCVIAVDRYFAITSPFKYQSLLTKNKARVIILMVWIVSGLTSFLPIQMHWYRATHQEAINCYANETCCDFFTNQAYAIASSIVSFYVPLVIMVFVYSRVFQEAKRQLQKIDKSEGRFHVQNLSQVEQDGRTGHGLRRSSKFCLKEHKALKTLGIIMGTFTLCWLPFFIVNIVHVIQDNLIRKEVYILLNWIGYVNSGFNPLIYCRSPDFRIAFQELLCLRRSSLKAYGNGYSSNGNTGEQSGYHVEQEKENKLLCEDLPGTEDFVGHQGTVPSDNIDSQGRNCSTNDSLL

[2] = target: T2, Beta-3 adrenergic receptor (Homo sapiens, UniProt P13945); experiment: Displacement of [3H]-CGP 12177 from human beta-3 adrenergic receptor expressed in CHOK1 cells; assay type: cell-based, CHO-K1
Target sequence in this assay (P13945 whole entry): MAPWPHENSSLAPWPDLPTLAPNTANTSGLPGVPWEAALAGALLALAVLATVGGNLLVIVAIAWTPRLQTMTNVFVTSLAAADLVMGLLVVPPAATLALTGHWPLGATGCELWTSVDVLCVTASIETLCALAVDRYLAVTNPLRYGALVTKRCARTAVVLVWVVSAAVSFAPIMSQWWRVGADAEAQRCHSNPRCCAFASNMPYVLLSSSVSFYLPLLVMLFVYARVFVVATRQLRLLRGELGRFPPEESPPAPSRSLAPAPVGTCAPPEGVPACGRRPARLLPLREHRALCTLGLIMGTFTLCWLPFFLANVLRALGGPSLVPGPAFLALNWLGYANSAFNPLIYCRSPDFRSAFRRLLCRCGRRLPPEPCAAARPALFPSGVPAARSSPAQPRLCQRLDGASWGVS

[3] = target: T3, Beta-1 adrenergic receptor (Homo sapiens, UniProt P08588); experiment: Antagonist activity at human beta-1 adrenergic receptor site 1 expressed in cimeterol-stimulated CHO-K1 cells assessed as CRE-SPAP level by […]; assay type: functional, cell-based
T3 sequence (P08588 whole entry): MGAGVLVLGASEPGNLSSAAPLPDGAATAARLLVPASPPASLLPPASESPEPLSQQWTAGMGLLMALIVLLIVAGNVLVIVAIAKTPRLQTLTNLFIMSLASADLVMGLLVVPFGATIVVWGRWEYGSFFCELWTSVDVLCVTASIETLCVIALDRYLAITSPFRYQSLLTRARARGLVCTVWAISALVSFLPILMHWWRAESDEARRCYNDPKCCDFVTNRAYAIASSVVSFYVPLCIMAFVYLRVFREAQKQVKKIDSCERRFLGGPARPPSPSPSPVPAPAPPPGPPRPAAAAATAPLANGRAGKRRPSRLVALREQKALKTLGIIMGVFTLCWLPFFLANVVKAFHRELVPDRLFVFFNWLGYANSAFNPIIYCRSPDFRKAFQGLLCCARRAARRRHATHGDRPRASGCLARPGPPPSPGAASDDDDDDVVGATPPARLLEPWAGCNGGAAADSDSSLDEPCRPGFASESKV

[4] = target: T1, Beta-2 adrenergic receptor; experiment: Antagonist activity at human beta-2 adrenergic receptor expressed in salbutamol-stimulated CHO-K1 cells assessed as CRE-SPAP level by […]; assay type: functional, cell-based
Target sequence in this assay (P07550 whole entry): as the sequence (P07550 whole entry) above

[5] = target: T2, Beta-3 adrenergic receptor; experiment: Antagonist activity at human beta-3 adrenergic receptor expressed in fenoterol-stimulated CHOK1 cells assessed as CRE-SPAP level by […]; assay type: functional, cell-based, CHO-K1
Procedure, shortened: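 CHO-K1 cells stably co-expressing human β3-AR (790 fmol/mg protein) and a six-CRE SPAP reporter, grown to confluence. Fenoterol was the stimulating agonist. SPAP secreted into the medium was measured 5–6 h after agonist addition. Fixed antagonist concentrations of 10, 100 or 1000 nM were used. The Stephenson partial-agonist method was used where partial agonism occurred.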
Target sequence in this assay (P13945 whole entry): as the sequence (P13945 whole entry) above

[6] = target: T3, Beta-1 adrenergic receptor; experiment: biochemical
[7] = target: T3, Beta-1 adrenergic receptor; experiment: Antagonist activity at human beta-1 adrenergic receptor site 2 expressed in CGP 12177-stimulated CHO-K1 cells assessed as CRE-SPAP level by […]
[8] = target: T2, Beta-3 adrenergic receptor; experiment: Partial agonist activity at human beta-3 adrenergic receptor expressed in CHOK1 cells assessed as CRE-SPAP production at 1 uM by […] relative to 10 uM isoprenaline; assay type: functional, cell-based; settings: CHO-K1
Procedure, shortened: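 CHO-K1 cells co-expressing human β3-AR and a CRE-SPAP reporter. SPAP secretion was measured 5–6 h after ligand addition. The response to 1 μM ligand alone is expressed as a percentage of the response to 10 μM isoprenaline within the same experiment. Values are mean ± SE of n separate experiments.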
Target sequence in this assay (P13945 whole entry, looked up): as the sequence (P13945 whole entry) above

[9] = target: T1, Beta-2 adrenergic receptor; experiment: Binding affinity to human beta-2 adrenergic receptor expressed in CHOK1 cells at 3 nM after 18 hrs by confocal imaging; assay type: cell-based; settings: CHO-K1
Procedure, shortened: (§1)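 Live confocal imaging at room temperature in HEPES-buffered saline. CHO-K1 cells expressing human β2-AR were grown at least 18 h to 80–100% confluence. Where used, antagonists (ICI 118551 1–100 nM; CGP 20712A) were preincubated for 30 min, then 3 nM fluorescent ligand was added for 10 min. Imaging was done in its continued presence, with 633 nm excitation and emission through a 650 nm long-pass filter. Control CHO-K1 cells lacked the receptor.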
Target sequence in this assay (P07550 whole entry, looked up): as the sequence (P07550 whole entry) above

[10] = target: T1, Beta-2 adrenergic receptor; experiment: Binding affinity to human beta-2 adrenergic receptor expressed in CHOK1 cells at 3 nM preincubated with 1 to 100 nM beta-2 adrenergic receptor antagonist ICI 118551 for 30 mins measured after 18 hrs by confocal imaging; assay type: cell-based; settings: CHO-K1; procedure, shortened: as §1
Target sequence in this assay (P07550 whole entry, looked up): as the sequence (P07550 whole entry) above

[11] = target: T1, Beta-2 adrenergic receptor; experiment: Binding affinity to human beta-2 adrenergic receptor expressed in CHOK1 cells at 3 nM preincubated with > 10 uM beta-1 adrenergic receptor antagonist CGP 20712A for 30 mins measured after 18 hrs by confocal imaging; assay type: cell-based; settings: CHO-K1; procedure, shortened: as §1
Target sequence in this assay (P07550 whole entry, looked up): as the sequence (P07550 whole entry) above

Structure (SMILES)	Kd [1]	Kd [2]	Kd [3]	Kd [4]	Kd [5]	Kd [6]	Kd [7]	Activity [8]	Activity [9]	Activity [10]	Activity [11]
O=C(CCCCCNC(=O)COc1ccc(/C=C/c2ccc3n2[B-](F)(F)[N+]2=C(c4cccs4)C=CC2=C3)cc1)NCCCCCCCCNC[C@H](O)COc1cccc2ccccc12	7.08 nM	67.6 nM	52.5 nM	1.74 nM	141 nM	186 nM	794 nM				
C=CCc1ccccc1OCC(O)CNCCNC(=O)CCCCCNC(=O)COc1ccc(/C=C/c2ccc3n2[B-](F)(F)[N+]2=C(c4cccs4)C=CC2=C3)cc1 (racemic)	2.34 nM	46.8 nM	43.7 nM	1.58 nM	23.4 nM	55 nM	120 nM	60.6%			
O=C(CCCCCNC(=O)COc1ccc(/C=C/c2ccc3n2[B-](F)(F)[N+]2=C(c4cccs4)C=CC2=C3)cc1)NCCCCCCCCNCC(O)COc1cccc2ccccc12 (racemic)	5.75 nM	77.6 nM	219 nM	2.51 nM	115 nM		< 1000 nM				
O=C(CCCCCNC(=O)COc1ccc(/C=C/c2ccc3n2[B-](F)(F)[N+]2=C(c4cccs4)C=CC2=C3)cc1)NCCNC[C@H](O)COc1cccc2ccccc12	1.38 nM	44.7 nM	8.32 nM	0.427 nM	26.3 nM	36.3 nM	91.2 nM				
O=C(CCCCCNC(=O)COc1ccc(/C=C/c2ccc3n2[B-](F)(F)[N+]2=C(c4cccs4)C=CC2=C3)cc1)NCCOCCOCCNCC(O)COc1cccc2ccccc12 (racemic)	3.31 nM	295 nM	41.7 nM	0.437 nM	57.5 nM	72.4 nM	112 nM				
C=CCc1ccccc1OC[C@@H](O)CNCCOCCOCCNC(=O)CCCCCNC(=O)COc1ccc(/C=C/c2ccc3n2[B-](F)(F)[N+]2=C(c4cccs4)C=CC2=C3)cc1	0.933 nM	100 nM	7.59 nM	0.427 nM	61.7 nM	22.4 nM	41.7 nM	63.5%			
C=CCc1ccccc1OCC(O)CNC(C)C (stereo not drawn)								62.4%			
C=CCc1ccccc1OCC(O)CNCCOCCOCCNC(=O)CCCCCNC(=O)COc1ccc(/C=C/c2ccc3n2[B-](F)(F)[N+]2=C(c4cccs4)C=CC2=C3)cc1 (racemic)	1.23 nM	81.3 nM	17.4 nM	0.617 nM	57.5 nM	31.6 nM	77.6 nM	49.6%			
O=C(CCCCCNC(=O)COc1ccc(/C=C/c2ccc3n2[B-](F)(F)[N+]2=C(c4cccs4)C=CC2=C3)cc1)NCCCCNCC(O)COc1cccc2ccccc12 (racemic)	1.35 nM	105 nM	30.9 nM	0.741 nM	79.4 nM	56.2 nM	240 nM				
O=C(CCCCCNC(=O)COc1ccc(/C=C/c2ccc3n2[B-](F)(F)[N+]2=C(c4cccs4)C=CC2=C3)cc1)NCCCCNC[C@H](O)COc1cccc2ccccc12	0.724 nM	123 nM	13.5 nM	0.275 nM	151 nM	33.1 nM	182 nM				
O=C(CCCCCNC(=O)COc1ccc(/C=C/c2ccc3n2[B-](F)(F)[N+]2=C(c4cccs4)C=CC2=C3)cc1)NCCNCC(O)COc1cccc2[nH]ccc12 (racemic)	46.8 nM	331 nM	302 nM	30.2 nM	178 nM	871 nM	< 1000 nM	49.4%			
O=C(CCCCCNC(=O)COc1ccc(/C=C/c2ccc3n2[B-](F)(F)[N+]2=C(c4cccs4)C=CC2=C3)cc1)NCCOCCOCCNCC(O)COc1cccc2[nH]ccc12 (racemic)	11 nM	380 nM	38 nM	7.24 nM	288 nM	97.7 nM	< 1000 nM	53.2%			
O=C(CCCCCNC(=O)COc1ccc(/C=C/c2ccc3n2[B-](F)(F)[N+]2=C(c4cccs4)C=CC2=C3)cc1)NCCNCC(O)COc1cccc2ccccc12 (racemic)	2.75 nM	93.3 nM	75.9 nM	2.57 nM	63.1 nM	89.1 nM	355 nM				
O=C(CCCCCNC(=O)COc1ccc(/C=C/c2ccc3n2[B-](F)(F)[N+]2=C(c4cccs4)C=CC2=C3)cc1)NCCOCCOCCNC[C@H](O)COc1cccc2ccccc12	0.617 nM	81.3 nM	3.47 nM	0.295 nM	107 nM	17.4 nM	67.6 nM		inactive	inactive	inactive
CC(C)NCC(O)COc1cccc2[nH]ccc12 (stereo not drawn)								85.2%			
C=CCc1ccccc1OC[C@@H](O)CNCCNC(=O)CCCCCNC(=O)COc1ccc(/C=C/c2ccc3n2[B-](F)(F)[N+]2=C(c4cccs4)C=CC2=C3)cc1	2.88 nM	69.2 nM	46.8 nM	1.82 nM	41.7 nM	91.2 nM	74.1 nM	56.6%			
